Assay results gathered from unrelated publications.
Compare with care: the assays were run in different laboratories.
SLCO1B3: Solute carrier organic anion transporter family member 1B3 (SLCO1B3, Homo sapiens, UniProt Q9NPD5)

| SMILES | tested on | test | system | setting | quantity | value |
| --- | --- | --- | --- | --- | --- | --- |
| COc1cc(C(=O)NC2CCN(C)CC2)c(F)cc1Nc1ncc(C(F)(F)F)c(Oc2cccc3c2C(=O)N(C)C3)n1 | – | – | human, plasma | oral, 200 mg, multiple doses, once daily, patients | CL/F | 160 mL/min |
| O=C(O[C@H]1[C@@H]2C=CO[C@@H](O[C@@H]3O[C@H](CO)[C@@H](O)[C@H](O)[C@H]3O)[C@@H]2[C@@]2(CO)O[C@@H]12)c1ccc(O)cc1 | SLCO1B3 | transporter uptake, substrate | HEK293 | 5 min | Km | 502 µM |
| CN(C(=O)n1cnc(-c2ccc[n+]([O-])c2)c1)C1CCCCC1 | SLCO1B3 | transporter uptake, inhibitor | HEK293 | 1 µg/mL | inhibition | 11% |
| CN(CCC(=O)O)C(=O)c1ccc2c(c1)CC[C@@H]1[C@@H]2CC[C@]2(C)C(c3cncc(F)c3)=CC[C@@H]12 | SLCO1B3 | transporter uptake, inhibitor | – | – | IC50 | 41 µM |
| Clc1ccc(-c2c(-c3ccccn3)nc3n2CCC3)cc1 | – | metabolic stability | human, liver microsomes | 3 µM, pH 7.4 | microsomal CLint | 170 µL/min/mg |
| C[C@H]1C[C@H]2[C@@H]3CCC4=CC(=O)C=C[C@]4(C)[C@@]3(Cl)[C@@H](O)C[C@]2(C)[C@@]1(O)C(=O)CO | SLCO1B3 | transporter uptake, inhibitor | – | – | IC50 | 1.4 µM |
| Fc1cc(F)cc(Nc2c(-c3ccccn3)nc3ccccn23)c1 | – | metabolic stability | human, liver microsomes | 3 µM, pH 7.4 | microsomal CLint | 64 µL/min/mg |
| c1cnc2ccc(Nc3nc(NC4CC4)c4nc[nH]c4n3)cc2c1 | – | – | human, plasma | oral, 50 mg/m², patients | CL/F | 3180 mL/min |
| COc1ccnc(-c2nc3ccccn3c2N(C)c2ccc(F)cc2)c1 | – | metabolic stability | rat, hepatocytes | – | hepatocyte CLint | > 300 µL/min/10⁶ cells |
| Cc1ccc(C(=O)N(CCCN)[C@@H](c2oc3cc(Cl)ccc3c(=O)c2Cc2ccccc2)C(C)C)cc1 | – | – | human, plasma | intravenous, 4 mg/m², single dose, patients, infusion | clearance | 24.8 mL/min |
